From ChEMBL document CHEMBL3112425, “Design, synthesis, and structure-activity relationship studies of a potent PACE4 inhibitor” (J Med Chem, 2014)
Square brackets hold non-standard residues; d marks the D form. Peptide text beside a SMILES is read from it. * marks the point of attachment. NH(4-amidinobenzyl) = N=C(N)c1ccc(CN*)cc1; X2 = N=C(N)NCCCN(CC(N)=O)N*; Nle = CCCC[C@H](N)C(=O)O

What was measured:
[1] = system: PC-3; experiment: Cytotoxicity against human PC3 cells after 72 hrs by MTT assay; format: functional, cell-based; settings: PC-3, 72 h
How it was run: (§1)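 Prostate cancer cells were kept in RPMI 1640 at 37 °C, 5% CO2, with 5% FBS for DU145 and 10% FBS for LNCaP and PC3. After 24 h, medium was changed and peptides added at various concentrations, up to 350 μM. Viability was read by MTT after 72 h treatment. IC50 from dose–response curves, triplicate, mean ± SEM.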

[2] = Half life in CD-1 mouse plasma at 0.5 ug/uL by RP-HPLC analysis; format: ADME, cell-free
How it was run: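 Peptides at 0.5 μg/μL were incubated at 37 °C in heparinized plasma pooled from mixed-sex CD1 mice. At each time point the reaction was stopped with 1 M guanidinium-HCl, then acetonitrile, and proteins were spun out. Supernatant peptide AUC (RP-HPLC) was compared with non-incubated samples. Half-life came from a one-phase decay fit. Run ≥3 times, duplicate per time point.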

[3] = system: LNCaP; experiment: Cytotoxicity against human LNCAP cells after 72 hrs by MTT assay; format: functional, cell-based; how it was run: as §1
[4] = system: DU-145; experiment: Cytotoxicity against human DU145 cells after 72 hrs by MTT assay; format: functional, cell-based; settings: DU-145, 72 h; how it was run: as §1
[5] = Acute toxicity in human DU145 cells assessed as cell death/lysis at 100 uM after 4 hrs by LDH assay; format: cell-based, DU-145; settings: read-out: INH
How it was run: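 DU145 cells (RPMI 1640, 5% FBS, 37 °C, 5% CO2) plated; 24 h later peptides added at 100 μM. After 4 h, release of lactate dehydrogenase into the medium was quantified enzymatically with a commercial LDH cytotoxicity kit as the measure of acute membrane damage/lysis.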

[6] = molecular target: Furin (Homo sapiens, UniProt P09958); experiment: Inhibition of human recombinant furin expressed in drosophila schneider 2 cells using pyroGlu-Arg-Thr-Lys-Arg-AMC as substrate after 1 hr
Chain of Furin (P09958 whole entry): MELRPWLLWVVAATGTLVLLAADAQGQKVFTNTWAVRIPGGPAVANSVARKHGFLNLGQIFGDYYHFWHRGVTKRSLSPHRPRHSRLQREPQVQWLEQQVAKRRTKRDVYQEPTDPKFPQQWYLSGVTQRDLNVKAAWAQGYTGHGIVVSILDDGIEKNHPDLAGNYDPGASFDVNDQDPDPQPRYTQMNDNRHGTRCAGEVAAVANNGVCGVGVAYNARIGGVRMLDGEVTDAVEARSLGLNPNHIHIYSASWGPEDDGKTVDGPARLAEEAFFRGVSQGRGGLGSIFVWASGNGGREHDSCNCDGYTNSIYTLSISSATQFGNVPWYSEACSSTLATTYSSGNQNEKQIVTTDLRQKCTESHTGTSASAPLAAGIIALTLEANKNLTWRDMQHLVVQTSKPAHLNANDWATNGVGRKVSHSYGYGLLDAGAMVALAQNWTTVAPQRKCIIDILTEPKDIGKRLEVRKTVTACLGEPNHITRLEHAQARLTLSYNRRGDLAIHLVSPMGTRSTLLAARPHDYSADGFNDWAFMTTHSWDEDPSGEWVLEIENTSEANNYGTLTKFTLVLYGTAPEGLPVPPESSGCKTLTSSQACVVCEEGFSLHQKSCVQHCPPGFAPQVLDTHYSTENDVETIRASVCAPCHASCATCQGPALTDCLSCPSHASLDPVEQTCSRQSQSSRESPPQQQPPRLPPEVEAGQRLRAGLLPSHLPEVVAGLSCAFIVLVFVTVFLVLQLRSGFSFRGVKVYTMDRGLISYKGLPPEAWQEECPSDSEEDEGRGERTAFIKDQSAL
How it was run: (§2)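 Human enzymes were expressed in Drosophila S2 cells and purified. Fluorogenic pyroGlu-RTKR-AMC was used at fixed concentration with varied inhibitor, 37 °C over 1 h. Buffers: furin, 100 mM Hepes pH 7.5, 1 mM CaCl2, 1 mM β-mercaptoethanol, 1.8 mg/mL BSA; PACE4 and PC7, 20 mM Bis-Tris pH 6.5, 1 mM CaCl2, 1.8 mg/mL BSA; PC2, same buffer at pH 5.7. Ki from IC50 (Cheng–Prusoff), or apparent Ki (Morrison) for tight binders. Triplicate, mean ± SD.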

[7] = molecular target: T1, Proprotein convertase subtilisin/kexin type 6 (Homo sapiens, UniProt P29122); experiment: Inhibition of human recombinant PACE4 expressed in drosophila schneider 2 cells using pyroGlu-Arg-Thr-Lys-Arg-AMC as substrate after 1 hr; how it was run: as §2
T1 sequence (P29122 whole entry): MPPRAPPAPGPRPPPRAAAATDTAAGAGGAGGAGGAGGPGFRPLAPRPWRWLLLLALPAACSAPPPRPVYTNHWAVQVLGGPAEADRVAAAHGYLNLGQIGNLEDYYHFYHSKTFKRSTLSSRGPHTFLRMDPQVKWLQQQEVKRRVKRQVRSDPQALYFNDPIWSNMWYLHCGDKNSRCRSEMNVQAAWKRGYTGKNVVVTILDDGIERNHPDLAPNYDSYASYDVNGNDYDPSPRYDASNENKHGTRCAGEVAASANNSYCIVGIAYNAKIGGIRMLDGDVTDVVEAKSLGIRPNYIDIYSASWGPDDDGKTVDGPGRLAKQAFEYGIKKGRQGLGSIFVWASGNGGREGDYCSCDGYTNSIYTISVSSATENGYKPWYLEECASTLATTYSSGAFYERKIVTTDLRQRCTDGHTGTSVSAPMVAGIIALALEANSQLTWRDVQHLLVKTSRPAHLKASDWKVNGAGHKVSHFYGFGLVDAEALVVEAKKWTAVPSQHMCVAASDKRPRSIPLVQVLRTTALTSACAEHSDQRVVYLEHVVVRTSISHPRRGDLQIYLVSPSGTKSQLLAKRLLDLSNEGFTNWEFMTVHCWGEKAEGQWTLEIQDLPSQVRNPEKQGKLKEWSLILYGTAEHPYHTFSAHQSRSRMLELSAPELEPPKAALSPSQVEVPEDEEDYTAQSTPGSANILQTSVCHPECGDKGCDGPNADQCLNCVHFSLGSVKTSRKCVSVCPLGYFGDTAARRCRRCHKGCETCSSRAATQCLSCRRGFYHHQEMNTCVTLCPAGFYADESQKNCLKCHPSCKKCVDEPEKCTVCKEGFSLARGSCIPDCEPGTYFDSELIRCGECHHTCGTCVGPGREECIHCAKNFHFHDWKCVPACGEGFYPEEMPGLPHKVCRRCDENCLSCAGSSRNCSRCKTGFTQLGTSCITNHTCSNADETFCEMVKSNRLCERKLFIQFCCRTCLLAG

[8] = system: PC-3; experiment: Cytotoxicity against human PC3 cells up to 350 uM after 72 hrs by MTT assay; format: functional; how it was run: as §1
[9] = system: Plasma; experiment: Drug degradation in CD-1 mouse plasma at 0.5 ug/uL after 30 mins by MALDI-TOF MS analysis; format: ADME, cell-free; settings: 0.5 h
How it was run: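 For fragment mapping, 100 μg peptide was incubated in murine plasma at 37 °C. At each time point, plasma samples were quenched with 3% TFA. Proteins were precipitated with 2 volumes acetonitrile and centrifuged at 17 000g. Supernatants were analyzed by MALDI-TOF MS for C-terminally truncated fragments.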

[10] = molecular target: T2, Proprotein convertase subtilisin/kexin type 7 (Homo sapiens, UniProt Q16549); experiment: Inhibition of human PC7 expressed in drosophila schneider 2 cells using pyroGlu-Arg-Thr-Lys-Arg-AMC as substrate after 1 hr; how it was run: as §2
T2 sequence (Q16549 whole entry): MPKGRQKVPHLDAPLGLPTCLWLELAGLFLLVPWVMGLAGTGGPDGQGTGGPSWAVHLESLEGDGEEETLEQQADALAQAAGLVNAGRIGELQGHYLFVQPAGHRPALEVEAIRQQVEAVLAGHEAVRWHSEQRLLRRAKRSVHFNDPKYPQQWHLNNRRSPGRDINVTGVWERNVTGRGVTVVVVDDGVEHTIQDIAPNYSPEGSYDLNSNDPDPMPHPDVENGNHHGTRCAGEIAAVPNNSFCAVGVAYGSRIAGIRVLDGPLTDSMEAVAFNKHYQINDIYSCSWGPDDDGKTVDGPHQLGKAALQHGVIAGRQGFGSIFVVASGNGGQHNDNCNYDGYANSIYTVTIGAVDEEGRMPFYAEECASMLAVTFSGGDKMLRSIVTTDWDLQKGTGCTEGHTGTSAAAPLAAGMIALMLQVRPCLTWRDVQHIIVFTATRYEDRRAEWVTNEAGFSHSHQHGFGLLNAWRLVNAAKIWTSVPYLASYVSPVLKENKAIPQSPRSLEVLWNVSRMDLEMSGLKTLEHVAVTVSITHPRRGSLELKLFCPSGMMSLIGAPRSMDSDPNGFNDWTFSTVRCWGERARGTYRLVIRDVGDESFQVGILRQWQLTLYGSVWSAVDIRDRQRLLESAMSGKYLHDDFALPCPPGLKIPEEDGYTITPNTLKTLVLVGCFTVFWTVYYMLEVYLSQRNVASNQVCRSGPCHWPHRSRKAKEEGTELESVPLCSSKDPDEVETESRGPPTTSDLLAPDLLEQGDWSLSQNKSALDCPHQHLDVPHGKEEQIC

[11] = molecular target: T3, Neuroendocrine convertase 2 (Homo sapiens, UniProt P16519); experiment: Inhibition of human PC2 expressed in drosophila schneider 2 cells using pyroGlu-Arg-Thr-Lys-Arg-AMC as substrate after 1 hr; how it was run: as §2
T3 sequence (P16519 whole entry): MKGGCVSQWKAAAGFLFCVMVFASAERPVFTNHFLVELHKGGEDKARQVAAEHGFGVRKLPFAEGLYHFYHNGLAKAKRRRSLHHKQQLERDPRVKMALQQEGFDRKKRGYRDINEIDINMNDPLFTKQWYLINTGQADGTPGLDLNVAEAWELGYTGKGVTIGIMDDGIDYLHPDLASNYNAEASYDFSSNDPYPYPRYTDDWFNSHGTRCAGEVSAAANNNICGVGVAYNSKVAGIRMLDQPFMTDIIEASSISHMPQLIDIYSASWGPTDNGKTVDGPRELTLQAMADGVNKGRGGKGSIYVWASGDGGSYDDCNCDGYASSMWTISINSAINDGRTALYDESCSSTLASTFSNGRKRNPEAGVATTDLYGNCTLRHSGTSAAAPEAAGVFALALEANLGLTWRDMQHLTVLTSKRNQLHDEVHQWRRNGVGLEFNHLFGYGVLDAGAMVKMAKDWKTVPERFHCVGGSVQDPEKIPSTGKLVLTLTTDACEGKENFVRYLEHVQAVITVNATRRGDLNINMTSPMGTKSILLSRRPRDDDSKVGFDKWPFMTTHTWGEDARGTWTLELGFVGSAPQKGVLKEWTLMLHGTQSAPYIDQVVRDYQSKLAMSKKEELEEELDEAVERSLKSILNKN

[12] = system: LNCaP; experiment: Cytotoxicity against human LNCAP cells up to 350 uM after 72 hrs by MTT assay; format: functional; how it was run: as §1

SMILES | half-life at 0.5 ug/uL [2] [h] | Ki [6] [nM] | Ki [7] [nM] | Stability [9] | Ki [10] [nM] | Ki [11] [nM] | IC50 [1] [nM] | IC50 [3] [nM] | IC50 [4] [nM] | cytotoxicity at 4 h, 100 µM [5] [%] | inhibition (INH) [8] [%] | inhibition (INH) [12] [%]
CCCC[C@@H](NC(C)=O)C(=O)N[C@@H](CC(C)C)C(=O)N[C@@H](CC(C)C)C(=O)N[C@@H](CC(C)C)C(=O)N[C@@H](CCCNC(=N)N)C(=O)N[C@H](C(=O)N[C@@H](CCCCN)C(=O)N[C@@H](CCCNC(=N)N)C(N)=O)C(C)C | 7.1 | 800 | 25 | – | – | – | 150000 | 90000 | 80000 | < 5 | – | –
CC(=O)N[C@@H](CC(C)C)C(=O)N[C@@H](CC(C)C)C(=O)N[C@@H](CC(C)C)C(=O)N[C@@H](CC(C)C)C(=O)N[C@@H](CCCNC(=N)N)C(=O)N[C@H](C(=O)N[C@@H](CCCCN)C(=O)NCc1ccc(C(=N)N)cc1)C(C)C (Ac-LLLLRVK-{NH(4-amidinobenzyl)}) | – | – | – | – | – | – | 150000 | 40000 | 25000 | – | – | –

The next lines start with results.

half-life at 0.5 ug/uL [2] [h] | Ki [6] [nM] | Ki [7] [nM] | Stability [9] | Ki [10] [nM] | Ki [11] [nM] | SMILES | IC50 [1] [nM] | IC50 [3] [nM] | IC50 [4] [nM] | cytotoxicity at 4 h, 100 µM [5] [%] | inhibition (INH) [8] [%] | inhibition (INH) [12] [%]
5.6 | 1120 | 400 | – | – | – | CC(=O)N[C@@H](CC(C)C)C(=O)N[C@@H](CC(C)C)C(=O)N[C@@H](CC(C)C)C(=O)N[C@@H](CC(C)C)C(=O)N[C@@H](CCCNC(=N)N)C(=O)N[C@H](C(=O)N[C@@H](CCCCN)C(=O)NN(CCCNC(=N)N)CC(N)=O)C(C)C (Ac-LLLLRVK-X2) | – | 240000 | 270000 | < 5 | <50 | –
12 | 4.3 | 3.1 | Unstable | 13.8 | 0.24 | CC(=O)N[C@@H](CC(C)C)C(=O)N[C@@H](CC(C)C)C(=O)N[C@@H](CC(C)C)C(=O)N[C@@H](CC(C)C)C(=O)N[C@@H](CCCN=C(N)N)C(=O)N[C@H](C(=O)N[C@@H](CCCCN)C(=O)NCc1ccc(C(=N)N)cc1)C(C)C (Ac-LLLLRVK-{NH(4-amidinobenzyl)}) | – | – | – | < 5 | – | –
– | 1980 | 385 | – | – | – | CCCC[C@H](NC(=O)[C@H](CC(C)C)NC(=O)[C@H](CC(C)C)NC(C)=O)C(=O)N[C@@H](CC(C)C)C(=O)N[C@@H](CCCNC(=N)N)C(=O)N[C@H](C(=O)N[C@@H](CCCCN)C(=O)N[C@@H](CCCNC(=N)N)C(N)=O)C(C)C (Ac-LL[Nle]LRVKR-NH2) | – | – | 190000 | < 5 | <50 | <50
